B1: tRNA (parent)
chain: GUUCCGUUGGCGUAAUGGUAACGCGUCUCCCUCCUAAGGAGAAGACUGCGGGUUCGAGUCCCGUACGGAACG

The values that follow come from the RNAGym collection of RNA variant scans (doi:10.1126/science.aae0568).

Fewer inactive variants are shown than the library holds.

In the series the parent is B1. As to the kind of experiment: yeast fitness relative to wild type (ratio to wild type); higher = fitter; tRNA-Arg(CCU), competitive growth, 37 C, YPD. The method in brief:
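For this measurement, the tRNA-Arg(CCU) gene was varied by chemical synthesis at a 3% per-site mutation rate across 69 sites, and each variant was placed at the native genomic locus in Saccharomyces cerevisiae. The pooled strains went through a 24-hour competition in YPD at 37°C in six parallel replicates, with amplicons from start and end populations read by 100-nucleotide paired-end sequencing. Darwinian fitness relative to wild type followed from the change in each genotype's frequency. Genotypes needed ≥ 100 starting reads, and estimates < 0.5 were set to 0.5.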
On to GUUCCGUUGGCGUGAUGGUAACGCGUCUGCCUCCUAAGGAGAAGACUGCGGGUUCGAGUCCCGUACGGAACG, for which the yeast fitness turned out to be 0.564.

Consider GUUCCGUUGGCGUGAUGAUAACGCGACUCCCCCCUAAGGAGAAGACUGCGGGUUCGAGUCCCGUACGGAACG, for which the yeast fitness is at most 0.5.

Consider GUUCCGUUGGCGUGAUGGUAACGCGUCUACCUCCUAGGGAGAAGACUGCGGGUUCGAGUCCCGUACGGAACG, for which the yeast fitness is at most 0.5.

As to GUUCCGUUGGCGUGAUGAUAACGCGACUCCCUCCUAAGGAGAAGACUGCAGGUUCGAGUCCCGUACGGAACG, the yeast fitness was at most 0.5.

Turning to GUUCCGUUGGCGUGAUGAUAACGCGUCUCCCUCCUAAGGAGAAGACUGCGGGUUCGAGUCCCGUACGGAACG, the yeast fitness came to 0.63.

Consider GUUCCGUUGGCGUGAUGGUAACGCGUCUGCUUCCUAAGGAGAAGACUGCGGGUUCGAGUCCCGUACGGAACG, for which the yeast fitness was found to be 0.6.

Take GUUCCGUUGGCGUGAUGGUAACGCGUUUCCCUCCUAAGGAGAAGAAUGCGGGUUCGAGUCCCGUACGGAACG: the yeast fitness turned out to be 0.673.

Consider GUUCCGUUGGCGUGAUGGUAACGCGUCUUCCUCCUAAGGAAAAGACUGCGGGUGUGAGUCCCGUACGGUACG, for which the yeast fitness was at most 0.5.

With GUUCCGUUGGCGUGAUGGUAACGCGUCUCACUCAUAAGGAGACGACUGCGGGUUCGAGUCCCGUCCGGACCG, the yeast fitness was at most 0.5.

Take GUUCCGUUGGCGUGAUGGUAACGCGUCUGCCUCCUAAGGAGCAGACUGCGGGUUCGAGUCCCGUACGGAACG: the yeast fitness was at most 0.5.

With GUUCCGUUGGCGUGAUGGUAACGCGUUUCCCUCCUAAGGAGAAGACUGAGGGAUCGAGUCUCGUACGGAACG, the yeast fitness was at most 0.5.

Regarding GUUCCGUUGGCGUGAUGGUAACGCGUGUCCCUCCUAAGGAGAAGACUGCGGGUUCGAGUCCCGUACGGAACG, the yeast fitness came to 0.562.

In the case of GUUCCGUUGGCGUGAUGGUAACGCGUCUCCAUCGUAAGGAGACGACUGCGGGUUCGAGUCCCGUACGGAACG, the yeast fitness is at most 0.5.

On to GUUCCGUUGGCGUGAUGGUAACGCGUCUCCCUCCUAAGGAGAAGACUGCGGGUUCGAGUCCGGUACGGAACG, for which the yeast fitness was 0.688.

With GUUCCGUUGGCGUGAUGGUAACGCGUCUCCUUCCUAAGGAGGAGACUGCGGGUUCGAGUCCUGUACGGCACG, the yeast fitness is at most 0.5.

For GUUCCGUUGGCGUGAUGAUAAGGCGUCUCCCUCCUAAGGAGAAGACUGCGGGUUCGAGUCCCGUACGGAACG, the yeast fitness is at most 0.5.

Regarding GUUCCGUUGGCGUGAUAGUAACGCGUCUCCCUCCUAAGGAGAAGACUGCGGGUUCGCGUCCCGUACGGAACG, the yeast fitness is at most 0.5.

On to GUUCCGUUGGCGUGAUGGUAACGCGUCUGCCUCCUUAGGAGAAGAGUGCGGGUUCGAGUCCCGUACGGAACG, for which the yeast fitness is at most 0.5.

GUUCCGUUGGCGUGAUGGUAACGCGUCUCGCUCCUAAGGAGAAGGCUGCGGGUUCGAGUCCCGUACGGAACG: the yeast fitness was 0.585.

For GUUCCGUUGGCGUGAUGGUAACGCGUCUCCGUCCUAUGGAGAAGACUGCGGGUUCGCGUCCCGUACGGUACG, the yeast fitness is at most 0.5.

GUUCCGUUGGCGUGAUGGUAACGCGUCUGCCUUCUAAGGAGAAGACUGCGGGUUCGAGUCCCGUACGGAACG: the yeast fitness is 0.55.

Take GUUCCGUUGGCGUGAUGGUAACGCGUCUCUCUCCUAAGGAGAAGAUUGCAGGUUCGAGUCCCGUACGGGACG: the yeast fitness turned out to be 0.704.

Consider GUUCCGUUGGCGUGAUCGUAACGCGUCUCCCUCCUCAGGAGAAGACUAGGAGUUCGAGUCCCGUACGGAACG, for which the yeast fitness was at most 0.5.

For GUUCCGUUGGCGUGAUGGUAACGCGUCUACAUCCUAAGGCGAAAACUGCGGGUUCGAGACCCGUACGGAACG, the yeast fitness is at most 0.5.

For GUUCCGUUGGCGUGAUGGUAACGCGUCUCACUCGUAAGGAGAAGACUGCGGGUUCGAGUCCCGUACGGAACG, the yeast fitness came out at 0.508.

Take GUUCCGUUGGCGUGAUCGUAAGGCGUCUCCCUCCUAAGGAGAAGACUGCGGGUUCGAGUCCCGUACGGAACG: the yeast fitness is at most 0.5.

Regarding GUUCCGUUGGCGUGAUGGUAACGUGUCUCCCUCCUAAGGAGAAGACUGCGGAUUCGAGUUCCGUACGGAACG, the yeast fitness was at most 0.5.

On to GUUCCGUUGGCGUGAUGGUAACGCGUCUCCCUCUUAAGGAGAAGACUGCGGGUUCGAGUCCCGUACGGAACG, for which the yeast fitness came out at 0.62.

On to GUUCCGUUGGCGUGAUGGUAACGCGUCUCCCUCGUAAGGAGAAGACUGCGGGUUCGAGUCCCCUACCGAACG, for which the yeast fitness is at most 0.5.

As for GUUCCGUUGGCGUGAUAGUAACACGUCGCCCUCCUAAGGAGAAGACUGCGGGUUCGAGUCCCGUACGGAACG, the yeast fitness is at most 0.5.

As for GUUCCGUUGGCGUGAUGGUAACGCGUCUCUCUCCUAAGGAGAAGAAUGCAGGUUCGAGUCCCGUACGGAACG, the yeast fitness was at most 0.5.

As for GUUCCGUUGGCGUGAUGGUAACGCGUAUCCCUCCUAAGGAGAAGACUGCGGGUGCGAGUCCCGUACGGAACG, the yeast fitness is at most 0.5.

In the case of GUUCCGUUGGCGUGAUGGUAACGCGUCUCCCUCGUAAGGAGAAGACUGCGGGUUCGAGUGCCGUACGGACCG, the yeast fitness is at most 0.5.

Turning to GUUCCGUUGGCGUGAUGGUAACGCGUCUCCGUCCUAAGGAGAAGACUGCGGGUUCGAGUCCCGUACGGAACG, the yeast fitness amounted to 0.945.

As for GUUCCGUUGGCGUGAUGGUAACGCGUCUCCCUCAUAAGGAGAAGACUGCGGGUUCGAGUCCGGUACGCAACG, the yeast fitness was 0.763.

Turning to GUUCCGUUGGCGUGAUGGUAACGCGUCUCCUUUCUAAGGAGAAGCCUACGGGUUCGAGUCCCGUACGGAACG, the yeast fitness was 0.626.

GUUCCGUUGGCGUGAUGGUAACGCGUCUCACUCAUAAGGAGACGACUGCGGGUUCGAGUCCUGUACGGAACG: the yeast fitness is at most 0.5.
